Source: ChEMBL document CHEMBL1154367, “Novel 4-N-substituted aryl but-3-ene-1,2-dione derivatives of piperazinyloxazolidinones as antibacterial agents” (2009)
Converted amounts (≈) assume the structure as drawn. The source made the active and inactive calls. The rule behind the calls is not given here.

Key:
Klebsiella pneumoniae = experiment: Antibacterial activity against Klebsiella pneumoniae after 24 hrs by agar dilution method; assay type: functional, organism-based
How it was run: (§1)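 MIC by agar dilution with doubling dilutions in cation-adjusted Mueller Hinton agar, 50–0.019 range, incubated in air at 35 °C for 24 h. Strains pre-grown on nutrient agar at 37 °C for 24 h, then suspended in normal saline with 0.05% Tween 20 at about 1.0–2.0 × 10⁷ cells/mL, matched to 0.5 McFarland.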

Staphylococcus aureus [1] = experiment: Antibacterial activity against methicillin and vancomycin-resistant Staphylococcus aureus ATCC 29213 after 24 hrs by agar dilution method; assay type: functional; conditions: ATCC 29213, 24 h
Staphylococcus aureus [2] = experiment: Antibacterial activity against methicillin-resistant Staphylococcus aureus ATCC 70069 after 24 hrs by agar dilution method; assay type: functional; conditions: ATCC 70069, 24 h
Staphylococcus aureus [3] = experiment: Antibacterial activity against floxacin and methicillin-resistant Staphylococcus aureus ATCC 25923 after 24 hrs by agar dilution method; assay type: functional; conditions: ATCC 25923, 24 h
Bacillus cereus = experiment: Antibacterial activity against Bacillus cereus MTCC 430 after 24 hrs by agar dilution method; assay type: functional; conditions: MTCC 430, 24 h; how it was run: as §1
Enterococcus faecalis = experiment: Antibacterial activity against Enterococcus faecalis MTCC 439 after 24 hrs by agar dilution method; assay type: functional; conditions: MTCC 439, 24 h; how it was run: as §1
Streptococcus pyogenes = experiment: Antibacterial activity against Streptococcus pyogenes after 24 hrs by agar dilution method; assay type: functional; how it was run: as §1
Pseudomonas aeruginosa = experiment: Antibacterial activity against Pseudomonas aeruginosa after 24 hrs by agar dilution method; assay type: functional, organism-based; how it was run: as §1
Escherichia coli = experiment: Antibacterial activity against Escherichia coli after 24 hrs by agar dilution method; assay type: functional, organism-based; how it was run: as §1

| SMILES | Activity (Klebsiella pneumoniae) | MIC (Staphylococcus aureus [1]) | MIC (Staphylococcus aureus [2]) | MIC (Staphylococcus aureus [3]) | MIC (Bacillus cereus) | MIC (Enterococcus faecalis) | MIC (Streptococcus pyogenes) | Activity (Pseudomonas aeruginosa) | Activity (Escherichia coli) |
| --- | --- | --- | --- | --- | --- | --- | --- | --- | --- |
| CC(=O)NC[C@H]1CN(c2ccc(N3CCN(C(=O)C(=O)/C=C/c4cccs4)CC3)c(F)c2)C(=O)O1 | inactive | 1.56 µg/mL (≈ 3.12 µM) | 0.78 µg/mL (≈ 1.56 µM) | 0.39 µg/mL (≈ 0.779 µM) | 0.39 µg/mL (≈ 0.779 µM) | 0.78 µg/mL (≈ 1.56 µM) | 0.39 µg/mL (≈ 0.779 µM) | inactive | inactive |
| CC(=O)NC[C@H]1CN(c2ccc(N3CCN(C(=O)C(=O)/C=C/c4ccco4)CC3)c(F)c2)C(=O)O1 | inactive | 3.12 µg/mL (≈ 6.44 µM) | 1.56 µg/mL (≈ 3.22 µM) | 0.39 µg/mL (≈ 0.805 µM) | 0.78 µg/mL (≈ 1.61 µM) | 0.78 µg/mL (≈ 1.61 µM) | 0.78 µg/mL (≈ 1.61 µM) | inactive | inactive |
| CC(=O)NC[C@H]1CN(c2ccc(N3CCN(C(=O)C(=O)/C=C/c4ccc(F)c(F)c4)CC3)c(F)c2)C(=O)O1 | inactive | 3.12 µg/mL (≈ 5.88 µM) | 1.56 µg/mL (≈ 2.94 µM) | 0.78 µg/mL (≈ 1.47 µM) | 0.39 µg/mL (≈ 0.735 µM) | 0.78 µg/mL (≈ 1.47 µM) | 0.78 µg/mL (≈ 1.47 µM) | inactive | inactive |
| CC(=O)NC[C@H]1CN(c2ccc(N3CCN(C(=O)C(=O)/C=C/c4ccc(Cl)c(Cl)c4Cl)CC3)c(F)c2)C(=O)O1 | inactive | > 50 µg/mL | > 50 µg/mL | > 50 µg/mL | > 50 µg/mL | > 50 µg/mL | > 50 µg/mL | inactive | inactive |
| CC(=O)NC[C@H]1CN(c2ccc(N3CCN(C(=O)C(=O)/C=C/c4ccsc4)CC3)c(F)c2)C(=O)O1 | inactive | 1.56 µg/mL (≈ 3.12 µM) | 0.78 µg/mL (≈ 1.56 µM) | 0.78 µg/mL (≈ 1.56 µM) | 0.78 µg/mL (≈ 1.56 µM) | 0.78 µg/mL (≈ 1.56 µM) | 0.39 µg/mL (≈ 0.779 µM) | inactive | inactive |
| CC(=O)NC[C@H]1CN(c2ccc(N3CCN(C(=O)C(=O)/C=C/c4ccc(C(F)(F)F)cc4)CC3)c(F)c2)C(=O)O1 | inactive | 1.56 µg/mL (≈ 2.77 µM) | 0.78 µg/mL (≈ 1.39 µM) | 0.78 µg/mL (≈ 1.39 µM) | 1.56 µg/mL (≈ 2.77 µM) | 0.19 µg/mL (≈ 0.338 µM) | 0.19 µg/mL (≈ 0.338 µM) | inactive | inactive |
| CC(=O)NC[C@H]1CN(c2ccc(N3CCN(C(=O)C(=O)/C=C/c4ccc(C)cc4)CC3)c(F)c2)C(=O)O1 | inactive | 0.39 µg/mL (≈ 0.767 µM) | 0.19 µg/mL (≈ 0.374 µM) | 0.19 µg/mL (≈ 0.374 µM) | 0.19 µg/mL (≈ 0.374 µM) | 0.04 µg/mL (≈ 0.0787 µM) | 0.09 µg/mL (≈ 0.177 µM) | inactive | inactive |
| CC(=O)NC[C@H]1CN(c2ccc(N3CCN(C(=O)C(=O)/C=C/c4ccc(Cl)cc4)CC3)c(F)c2)C(=O)O1 | inactive | 0.78 µg/mL (≈ 1.47 µM) | 0.78 µg/mL (≈ 1.47 µM) | 0.78 µg/mL (≈ 1.47 µM) | 0.39 µg/mL (≈ 0.737 µM) | 0.78 µg/mL (≈ 1.47 µM) | 0.39 µg/mL (≈ 0.737 µM) | inactive | inactive |
| CC(=O)NC[C@H]1CN(c2ccc(N3CCN(C(=O)C(=O)/C=C/c4ccccc4)CC3)c(F)c2)C(=O)O1 | inactive | 0.78 µg/mL (≈ 1.58 µM) | 0.39 µg/mL (≈ 0.789 µM) | 0.78 µg/mL (≈ 1.58 µM) | 0.39 µg/mL (≈ 0.789 µM) | 0.78 µg/mL (≈ 1.58 µM) | 0.39 µg/mL (≈ 0.789 µM) | inactive | inactive |
| CN[C@H](CC(C)C)C(=O)N[C@H]1C(=O)N[C@@H](CC(N)=O)C(=O)N[C@H]2C(=O)N[C@H]3C(=O)N[C@H](C(=O)N[C@H](C(=O)O)c4cc(O)cc(O)c4-c4cc3ccc4O)[C@H](O)c3ccc(c(Cl)c3)Oc3cc2cc(c3O[C@@H]2O[C@H](CO)[C@@H](O)[C@H](O)[C@H]2O[C@H]2C[C@](C)(N)[C@H](O)[C@H](C)O2)Oc2ccc(cc2Cl)[C@H]1O [VANCOMYCIN] | – | 1.56 µg/mL (≈ 1.08 µM) | 6.25 µg/mL (≈ 4.31 µM) | 0.39 µg/mL (≈ 0.269 µM) | 0.19 µg/mL (≈ 0.131 µM) | 0.78 µg/mL (≈ 0.538 µM) | 0.39 µg/mL (≈ 0.269 µM) | – | – |
| CC(=O)NC[C@H]1CN(c2ccc(N3CCOCC3)c(F)c2)C(=O)O1 [LINEZOLID] | – | 3.12 µg/mL (≈ 9.25 µM) | 1.56 µg/mL (≈ 4.62 µM) | 1.56 µg/mL (≈ 4.62 µM) | 0.78 µg/mL (≈ 2.31 µM) | 3.12 µg/mL (≈ 9.25 µM) | 1.56 µg/mL (≈ 4.62 µM) | – | – |
| CC(=O)NC[C@H]1CN(c2ccc(N3CCN(C(=O)C(=O)/C=C/c4ccc(F)cc4)CC3)c(F)c2)C(=O)O1 | inactive | 1.56 µg/mL (≈ 3.04 µM) | 0.78 µg/mL (≈ 1.52 µM) | 0.78 µg/mL (≈ 1.52 µM) | 0.39 µg/mL (≈ 0.761 µM) | 0.78 µg/mL (≈ 1.52 µM) | 0.39 µg/mL (≈ 0.761 µM) | inactive | inactive |
